Results on 32 compounds are retold here after ChEMBL document CHEMBL1153000, “Berbamine derivatives: a novel class of compounds for anti-leukemia activity” (Eur J Med Chem, 2009).

As usually defined, the IC50 is the concentration needed to halve the response being measured. Read a high IC50 as weaker potency in that assay.

The source made the active and inactive calls. The calls are words filed in the database; no cut-off is given here.

Experiment [1] relates to K562. Put plainly: Cytotoxicity against human imatinib-resistant K562 leukemia cells expressing p210Bcr/Abl and MDR1 at 48 hrs by MTT assay. It is filed as functional, cell-based. The settings on record: K562, 48 h. A digest of the protocol: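 Cells were cultured with 100 µg/ml streptomycin at 37 °C in a humidified 95% air/5% CO2 incubator. Viability was read by MTT after 48 h exposure and counts were taken by hemocytometer. IC50 is the mean of three independent determinations.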
Background: Tetrazolium dyes change colour on reduction, which living cells bring about.

Experiment [2] has as its system K562. Put plainly: Inhibition of NF-kappaB translocation from cytoplasm to nucleus in human imatinib-resistant K562 leukemia cells expressing p210Bcr/Ab assessed as disappearance of NF-kappaB p65/relA subunit nuclear level at 0.5 ug/ml after 24 hrs by Western blot analysis. In general terms: In western blotting, separated proteins are transferred to a membrane and probed.

The test system of experiment [3] is K562. Put plainly: Inhibition of NF-kappaB translocation from cytoplasm to nucleus in human imatinib-resistant K562 leukemia cells expressing p210Bcr/Ab assessed as disappearance of NF-kappaB p65/relA subunit nuclear level at 0.5 ug/ml after 24 hrs by Western blot analysis. It counts as functional, cell-based. The method in brief: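 Leukemia cells were exposed for 24 h (berbamine 8 µg/ml; derivatives 0.5 µg/ml). Nuclear levels of NF-κB p65/relA were analysed by immunoblot with lamin as the nuclear loading control, and total p65 was also assessed.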

The test system of experiment [4] is K562. Put plainly: Induction of apoptosis in human imatinib-resistant K562 leukemia cells expressing p210Bcr/Abl at 2 ug/ml after 48 hrs by flow cytometry. It is filed as functional. The method in brief:
(§1)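 K562-R cells (MDR1-expressing) were treated with 1.0 or 2.0 µg/ml for 48 h, then harvested, PBS-washed, fixed in ice-cold 70% ethanol at 4 °C overnight, and stained with 50 µg/ml propidium iodide. Flow cytometry gave the percentage of cells in G0/G1, S and G2/M, with the sub-G1 fraction scored as apoptotic.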
(In general: Flow cytometry measures light scatter and fluorescence of single cells or particles in a stream.)

Experiment [5] concerns K562. Put plainly: Cell cycle arrest in human imatinib-resistant K562 leukemia cells expressing p210Bcr/Ab assessed as accumulation at S phase at 1 ug/ml after 48 hrs by flow cytometry. It counts as functional. The method in brief: as §1
In experiment [6] the test system is K562. Description: Cell cycle arrest in human imatinib-resistant K562 leukemia cells expressing p210Bcr/Ab assessed as accumulation at G2/M phase at 1 ug/ml after 48 hrs by flow cytometry. It is filed as functional. A digest of the protocol:
as §1

Experiment [7] deals with K562. Put plainly: Cell cycle arrest in human imatinib-resistant K562 leukemia cells expressing p210Bcr/Ab assessed as accumulation at G0/G1 phase at 2 ug/ml after 48 hrs by flow cytometry. It is filed as functional. The method in brief:
as §1

The test system of experiment [8] is K562. Description: Cell cycle arrest in human imatinib-resistant K562 leukemia cells expressing p210Bcr/Ab assessed as accumulation at S phase at 2 ug/ml after 48 hrs by flow cytometry. It is filed as functional. A digest of the protocol: as §1
In experiment [9] the test system is K562. Put plainly: Cell cycle arrest in human imatinib-resistant K562 cells assessed as accumulation at G2/M phase at 2 ug/ml after 48 hrs by flow cytometry. It is filed as functional. A digest of the protocol: as §1
Experiment [10] deals with K562. Description: Induction of apoptosis in human imatinib-resistant K562 cells expressing p210Bcr/Abl at 1 ug/ml after 48 hrs by flow cytometry. It is filed as functional. A digest of the protocol:
as §1

The test system of experiment [11] is K562. Put plainly: Cell cycle arrest in human imatinib-resistant K562 leukemia cells expressing p210Bcr/Ab assessed as accumulation at G0/G1 phase at 1 ug/ml after 48 hrs by flow cytometry. It counts as functional. The method in brief: as §1

In [1], `COc1cc2c3cc1Oc1c(OC)c(OC)cc4c1[C@@H](Cc1ccc(OCCCBr)c(c1)Oc1ccc(cc1)C[C@@H]3N(C)CC2)N(C)CC4` came in with an IC50 of 1660 nM.

As for `COc1cc2c3cc1Oc1c(OC)c(OC)cc4c1[C@@H](Cc1ccc(OC(=O)C(C)(C)C)c(c1)Oc1ccc(cc1)C[C@@H]3N(C)CC2)N(C)CC4`, the IC50 in experiment [1] was 1010 nM.

`COc1cc2c3cc1Oc1c(OC)c(OC)cc4c1[C@@H](Cc1ccc(OC(=O)Cc5ccccc5)c(c1)Oc1ccc(cc1)C[C@@H]3N(C)CC2)N(C)CC4` gave a half-inhibitory concentration (IC50) in experiment [1] of 2230 nM.

For the compound `COc1cc2c3cc1Oc1c(OC)c(OC)cc4c1[C@@H](Cc1ccc(OC(=O)c5ccc(Cl)cc5)c(c1)Oc1ccc(cc1)C[C@@H]3N(C)CC2)N(C)CC4`, the IC50 in experiment [1] was 980 nM. Also, the inhibition result in experiment [2] and in [3] was “Active” throughout.

As for `COc1cc2c3cc1Oc1c(OC)c(OC)cc4c1[C@@H](Cc1ccc(OC(=O)c5ccccc5Br)c(c1)Oc1ccc(cc1)C[C@@H]3N(C)CC2)N(C)CC4`, half-maximal inhibition in experiment [1] (IC50) required 780 nM. In other words, the sub-micromolar range.

`COc1cc2c3cc1Oc1c(OC)c(OC)cc4c1[C@@H](Cc1ccc(OCc5ccc(Br)cc5)c(c1)Oc1ccc(cc1)C[C@@H]3N(C)CC2)N(C)CC4` came in with an IC50 in [1] of 710 nM.

For `COc1cc2c3cc1Oc1c(OC)c(OC)cc4c1[C@@H](Cc1ccc(OC(=O)Cc5cc(F)c(F)cc5F)c(c1)Oc1ccc(cc1)C[C@@H]3N(C)CC2)N(C)CC4`, 3020 nM corresponded to half-maximal inhibition in experiment [1] (IC50).

Compound `COc1cc2c3cc1Oc1c(OC)c(OC)cc4c1[C@@H](Cc1ccc(OC(C)=O)c(c1)Oc1ccc(cc1)C[C@@H]3N(C)CC2)N(C)CC4` displayed a 50% inhibitory concentration (IC50) in experiment [1] of 6600 nM.

Consider `COc1cc2c3cc1Oc1c(OC)c(OC)cc4c1[C@@H](Cc1ccc(OC(=O)c5ccccc5C)c(c1)Oc1ccc(cc1)C[C@@H]3N(C)CC2)N(C)CC4`, for which the Activity in [4] worked out at 51.91%; in experiment [5], 29.28%; in experiment [6], 7.3%; in experiment [7], 20.04%; in [8], 22.89%; in experiment [9], 6.01%. Besides, the Activity in [10] is on record as 31.71%; in experiment [11], 32.37%. Moreover, in experiment [1], inhibition was half-maximal at 690 nM (IC50). In addition, the inhibition result in experiment [2] and in [3] was “Active” in each case.

In experiment [1], `COc1cc2c3cc1Oc1c(OC)c(OC)cc4c1[C@@H](Cc1ccc(OC(=O)c5cc(OC)c(OC)c(OC)c5)c(c1)Oc1ccc(cc1)C[C@@H]3N(C)CC2)N(C)CC4` had a half-maximal inhibitory concentration (IC50) of 690 nM. Also, the inhibition entry in experiment [2] and in [3] was “Active” throughout.

As to `COc1cc2c3cc1Oc1c(OC)c(OC)cc4c1[C@@H](Cc1ccc(O)c(c1)Oc1ccc(cc1)C[C@@H]3N(C)CC2)N(C)CC4` [BERBAMINE], the IC50 in [1] is 8930 nM. In addition, the inhibition entry in experiment [2] and in [3] was “Active” in each case.

Turning to `CCOCCCCOc1ccc2cc1Oc1ccc(cc1)C[C@H]1c3cc(c(OC)cc3CCN1C)Oc1c(OC)c(OC)cc3c1[C@@H](C2)N(C)CC3`, the concentration for half-maximal inhibition (IC50) in experiment [1] worked out at 4080 nM.

Consider `COc1cc2c3cc1Oc1c(OC)c(OC)cc4c1[C@@H](Cc1ccc(OS(C)(=O)=O)c(c1)Oc1ccc(cc1)C[C@@H]3N(C)CC2)N(C)CC4`, for which the IC50 in experiment [1] came to 4740 nM.

Compound `COc1cc2c3cc1Oc1c(OC)c(OC)cc4c1[C@@H](Cc1ccc(OC(=O)c5cccc(F)c5)c(c1)Oc1ccc(cc1)C[C@@H]3N(C)CC2)N(C)CC4` returned an IC50 in experiment [1] of 1970 nM.

`CCOc1ccc2cc1Oc1ccc(cc1)C[C@H]1c3cc(c(OC)cc3CCN1C)Oc1c(OC)c(OC)cc3c1[C@@H](C2)N(C)CC3`: the half-inhibitory concentration (IC50) in [1] came to 3140 nM.

Compound `COc1cc2c3cc1Oc1c(OC)c(OC)cc4c1[C@@H](Cc1ccc(OC(=O)c5ccc([N+](=O)[O-])cc5)c(c1)Oc1ccc(cc1)C[C@@H]3N(C)CC2)N(C)CC4` [E6 BERBAMINE] displayed an IC50 in [1] of 2130 nM.

Turning to `COc1cc2c3cc1Oc1c(OC)c(OC)cc4c1[C@@H](Cc1ccc(OC(=O)c5ccco5)c(c1)Oc1ccc(cc1)C[C@@H]3N(C)CC2)N(C)CC4`, the IC50 in experiment [1] was 2780 nM.

`COc1cc2c3cc1Oc1c(OC)c(OC)cc4c1[C@@H](Cc1ccc(OC(=O)c5ccccc5Cl)c(c1)Oc1ccc(cc1)C[C@@H]3N(C)CC2)N(C)CC4` gave an IC50 in experiment [1] of 600 nM.

The compound `COc1cc2c3cc1Oc1c(OC)c(OC)cc4c1[C@@H](Cc1ccc(OC(=O)c5ccccc5)c(c1)Oc1ccc(cc1)C[C@@H]3N(C)CC2)N(C)CC4` came in with an IC50 in experiment [1] of 2160 nM.

In [1], `COc1cc2c3cc1Oc1c(OC)c(OC)cc4c1[C@@H](Cc1ccc(OC(=O)c5cccc(CCl)c5)c(c1)Oc1ccc(cc1)C[C@@H]3N(C)CC2)N(C)CC4` had an IC50 of 500 nM.

`COc1cc2c3cc1Oc1c(OC)c(OC)cc4c1[C@@H](Cc1ccc(OC(=O)c5ccc(Br)cc5)c(c1)Oc1ccc(cc1)C[C@@H]3N(C)CC2)N(C)CC4` gave an IC50 in [1] of 400 nM.

On to `COc1cc2c3cc1Oc1c(OC)c(OC)cc4c1[C@@H](Cc1ccc(OCc5cc(OC)c(OC)c(OC)c5)c(c1)Oc1ccc(cc1)C[C@@H]3N(C)CC2)N(C)CC4`, for which the 50% inhibitory concentration (IC50) in [1] was 1530 nM. Against the preceding compound, the IC50 is about 3.8-fold higher.

Compound `COc1cc2c3cc1Oc1c(OC)c(OC)cc4c1[C@@H](Cc1ccc(OCc5ccc([N+](=O)[O-])cc5)c(c1)Oc1ccc(cc1)C[C@@H]3N(C)CC2)N(C)CC4` registered a half-maximal inhibitory concentration (IC50) in [1] of 360 nM.

`COc1cc2c3cc1Oc1c(OC)c(OC)cc4c1[C@@H](Cc1ccc(OCc5ccccc5)c(c1)Oc1ccc(cc1)C[C@@H]3N(C)CC2)N(C)CC4`: the concentration for half-maximal inhibition (IC50) in experiment [1] was 800 nM.

Regarding `COc1cc2c3cc1Oc1c(OC)c(OC)cc4c1[C@@H](Cc1ccc(OCc5ccc(Cl)nc5)c(c1)Oc1ccc(cc1)C[C@@H]3N(C)CC2)N(C)CC4`, the IC50 in experiment [1] turned out to be 400 nM.

`COc1cc2c3cc1Oc1c(OC)c(OC)cc4c1[C@@H](Cc1ccc(OC(=O)c5cccc(C(F)(F)F)c5)c(c1)Oc1ccc(cc1)C[C@@H]3N(C)CC2)N(C)CC4` showed an IC50 in experiment [1] of 890 nM.

In experiment [1], `COc1cc2c3cc1Oc1c(OC)c(OC)cc4c1[C@@H](Cc1ccc(OC(=O)c5cc6ccccc6[nH]5)c(c1)Oc1ccc(cc1)C[C@@H]3N(C)CC2)N(C)CC4` returned an IC50 of 460 nM.

The compound `COc1cc2c3cc1Oc1c(OC)c(OC)cc4c1[C@@H](Cc1ccc(OC(=O)c5cc([N+](=O)[O-])cc([N+](=O)[O-])c5)c(c1)Oc1ccc(cc1)C[C@@H]3N(C)CC2)N(C)CC4` yielded a half-inhibitory concentration (IC50) in experiment [1] of 3750 nM.

As to `COc1ccc(C(=O)Oc2ccc3cc2Oc2ccc(cc2)C[C@H]2c4cc(c(OC)cc4CCN2C)Oc2c(OC)c(OC)cc4c2[C@@H](C3)N(C)CC4)cc1`, in experiment [1], half-maximal inhibition (IC50) required 550 nM. For the same compound, the inhibition entry in [2] and in experiment [3] was “Active” each time.

In [1], `COc1cc2c3cc1Oc1c(OC)c(OC)cc4c1[C@@H](Cc1ccc(OS(=O)(=O)c5ccccc5)c(c1)Oc1ccc(cc1)C[C@@H]3N(C)CC2)N(C)CC4` had an IC50 of 1990 nM.

The compound `C=C(C)C(=O)Oc1ccc2cc1Oc1ccc(cc1)C[C@H]1c3cc(c(OC)cc3CCN1C)Oc1c(OC)c(OC)cc3c1[C@@H](C2)N(C)CC3` had an IC50 in experiment [1] of 3810 nM.

Turning to `COc1cc2c3cc1Oc1c(OC)c(OC)cc4c1[C@@H](Cc1ccc(OC(=O)CCl)c(c1)Oc1ccc(cc1)C[C@@H]3N(C)CC2)N(C)CC4`, the midpoint of inhibition in experiment [1], the IC50, lay at 2700 nM.
